# Laboratory results: ChEMBL document CHEMBL4428087, “Synthesis and antitumor activity evaluation of quinazoline derivatives bearing piperazine-1-carbodithioate moiety at C4-position” (Bioorg Med Chem Lett, 2016)
# How the values were obtained:
# [1] = test system: MCF7; experiment: Antiproliferative activity against human MCF7 cells after 72 hrs by MTS assay; format: functional, cell-based; details: MCF7, 72 h
# How it was run: (§1)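 Cells were exposed to compound for 72 h. A first screen at 50 μM called a compound active at ≥50% inhibition versus vehicle-treated cells. Active compounds were then tested at various concentrations, and IC50 (concentration giving 50% proliferation inhibition) was derived. Values are mean ± SD from triplicate determinations in three independent experiments.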
# [2] = test system: A549; experiment: Antiproliferative activity against human A549 cells after 72 hrs by MTS assay; format: functional, cell-based; details: A549, 72 h; how it was run: as §1
# [3] = test system: HCT-116; experiment: Antiproliferative activity against human HCT116 cells after 72 hrs by MTS assay; format: functional, cell-based; details: HCT-116, 72 h; how it was run: as §1
# [4] = test system: HCT-116; experiment: Cell cycle arrest in human HCT116 cells assessed as accumulation at G0/G1 phase after 24 hrs by propidium iodide staining based flow cytometry; format: functional
# How it was run: (§2)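 HCT-116 cells were treated for 24 h at multiples of IC50 (1×, 1.25× or 1.5×) or at 0.1 µM, with a DMSO control. Cells were harvested, fixed in 70% ice-cold ethanol and stained with propidium iodide. DNA content was read by flow cytometry, and the percentages of cells in G0/G1, S and G2/M were calculated. Three independent experiments were run.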
# [5] = test system: HCT-116; experiment: Cell cycle arrest in human HCT116 cells assessed as accumulation at S phase at 0.1 uM after 24 hrs by propidium iodide staining based flow cytometry (reference value: 46.36 %); format: functional; how it was run: as §2
# [6] = test system: HCT-116; experiment: Cell cycle arrest in human HCT116 cells assessed as accumulation at G2/M phase at 0.1 uM after 24 hrs by propidium iodide staining based flow cytometry (reference value: 16.91 %); format: functional; how it was run: as §2
# [7] = test system: HCT-116; experiment: Cell cycle arrest in human HCT116 cells assessed as accumulation at G0/G1 phase at 0.1 uM after 24 hrs by propidium iodide staining based flow cytometry (reference value: 34.93 %); format: functional; how it was run: as §2
# [8] = test system: HCT-116; experiment: Cell cycle arrest in human HCT116 cells assessed as accumulation at G0/G1 phase at IC50 after 24 hrs by propidium iodide staining based flow cytometry (reference value: 34.93 %); format: functional
# [9] = test system: HCT-116; experiment: Cell cycle arrest in human HCT116 cells assessed as accumulation at G2/M phase at IC50 after 24 hrs by propidium iodide staining based flow cytometry (reference value: 16.91 %); format: functional
# [10] = test system: HCT-116; experiment: Cell cycle arrest in human HCT116 cells assessed as accumulation at S phase at IC50 after 24 hrs by propidium iodide staining based flow cytometry (reference value: 46.36 %); format: functional
# [11] = test system: HCT-116; experiment: Cell cycle arrest in human HCT116 cells assessed as accumulation at G0/G1 phase at 1.25 times IC50 after 24 hrs by propidium iodide staining based flow cytometry (reference value: 34.93 %); format: functional; how it was run: as §2
# [12] = test system: HCT-116; experiment: Cell cycle arrest in human HCT116 cells assessed as accumulation at G0/G1 phase at 1.5 times IC50 after 24 hrs by propidium iodide staining based flow cytometry (reference value: 34.93 %); format: functional; how it was run: as §2
# [13] = test system: HCT-116; experiment: Cell cycle arrest in human HCT116 cells assessed as accumulation at S phase at 1.25 times IC50 after 24 hrs by propidium iodide staining based flow cytometry (reference value: 46.36 %); format: functional; how it was run: as §2
# [14] = test system: HCT-116; experiment: Cell cycle arrest in human HCT116 cells assessed as accumulation at sub-G1 phase after 24 hrs by propidium iodide staining based flow cytometry; format: functional; how it was run: as §2
# [15] = test system: HCT-116; experiment: Cell cycle arrest in human HCT116 cells assessed as accumulation at S phase at 1.5 times IC50 after 24 hrs by propidium iodide staining based flow cytometry (reference value: 46.36 %); format: functional; how it was run: as §2
# [16] = test system: HCT-116; experiment: Cell cycle arrest in human HCT116 cells assessed as accumulation at G2/M phase at 1.5 times IC50 after 24 hrs by propidium iodide staining based flow cytometry (reference value: 16.91 %); format: functional; how it was run: as §2
# [17] = test system: HCT-116; experiment: Cell cycle arrest in human HCT116 cells assessed as accumulation at G2/M phase at 1.25 times IC50 after 24 hrs by propidium iodide staining based flow cytometry (reference value: 16.91 %); format: functional; how it was run: as §2
SMILES,IC50 [1] [µM],IC50 [2] [µM],IC50 [3] [µM],further results
COc1cc2c(N3CCN(C(=S)SCc4ccc(F)cc4)CC3)ncnc2cc1OCCCN1CCCCC1,4.2,4.25,4.5,–
COc1cc2c(N3CCN(C(=S)SCc4ccc(Br)cc4)CC3)ncnc2cc1OCCCN1CCCCC1,3.93,4.31,4.52,–
COc1cccc(CSC(=S)N2CCN(c3ncnc4cc(OCCCN5CCCCC5)c(OC)cc34)CC2)c1,3.86,4.58,8.01,–
COc1cc2c(N3CCN(C(=S)SCc4ccsc4)CC3)ncnc2cc1OCCCN1CCCCC1,5.17,4.84,5.64,–
CCSC(=S)N1CCN(c2ncnc3cc(OCCCN4CCCCC4)c(OC)cc23)CC1,16.6,18.4,10.3,–
COc1cc2c(N3CCN(C(=S)SCc4ccncc4)CC3)ncnc2cc1OCCCN1CCCCC1,> 50,> 50,> 50,–
COc1cc2c(N3CCN(C(=S)SCC4CCOCC4)CC3)ncnc2cc1OCCCN1CCCCC1,18.4,19.1,15.1,–
COc1cc2c(N3CCN(C(=S)SCc4ccc([N+](=O)[O-])cc4)CC3)ncnc2cc1OCCCN1CCCCC1,6.89,5.36,5.65,–
COc1cc2c(N3CCN(C(=S)SCc4c(F)c(F)c(F)c(F)c4F)CC3)ncnc2cc1OCCCN1CCCCC1,4.14,4.58,4.45,–
COc1cc2c(N3CCN(C(=S)SC(C)C)CC3)ncnc2cc1OCCCN1CCCCC1,8.37,11.3,10.4,–
COc1cc2c(N3CCN(C(=S)SCc4ccc(C#N)cc4)CC3)ncnc2cc1OCCCN1CCCCC1,10.1,9.52,8.67,–
COc1cc2c(N3CCN(C(=S)SCc4ccccc4)CC3)ncnc2cc1OCCCN1CCCCC1,28,15.7,28.8,–
CCCSC(=S)N1CCN(c2ncnc3cc(OCCCN4CCCCC4)c(OC)cc23)CC1,10.5,8.07,8.67,–
COc1cc2c(N3CCN(C(=S)SCc4ccco4)CC3)ncnc2cc1OCCCN1CCCCC1,7.29,6.58,7.3,–
COc1cc2c(N3CCN(C(=S)SCc4ccc(C(=O)O)cc4)CC3)ncnc2cc1OCCCN1CCCCC1,> 50,> 50,> 50,–
COc1cc2c(N3CCN(C(=S)SCc4ccc(C)cc4)CC3)ncnc2cc1OCCCN1CCCCC1,3.73,4.51,5.46,–
COc1cc2c(N3CCN(C(=S)SCC4OCCO4)CC3)ncnc2cc1OCCCN1CCCCC1,29.6,24.6,23.9,–
COc1cc2c(N3CCN(C(=O)Nc4ccc(OC(C)C)cc4)CC3)ncnc2cc1OCCCN1CCCCC1 [TANDUTINIB],14.7,14.8,18.1,–
COc1cc2c(N3CCN(C(=S)SCc4cccnc4)CC3)ncnc2cc1OCCCN1CCCCC1,22.2,19.5,22.2,–
COc1ccc(CSC(=S)N2CCN(c3ncnc4cc(OCCCN5CCCCC5)c(OC)cc34)CC2)cc1,4.16,4.25,4.92,–
COc1cc2c(N3CCN(C(=S)SCc4ccc(F)cc4F)CC3)ncnc2cc1OCCCN1CCCCC1,4.67,5.44,4.64,–
CCN(CC)CCNC(=O)c1c(C)[nH]c(/C=C2\C(=O)Nc3ccc(F)cc32)c1C [SUNITINIB],–,–,–,Activity [4]: Dose-dependent effect; Activity [5]: 33.36%; Activity [6]: 14.16%; Activity [7]: 50.07%
O=c1[nH]cc(F)c(=O)[nH]1 [FLUOROURACIL],–,–,–,Activity [8]: 28.47%; Activity [9]: 8.29%; Activity [10]: 62.28%
COc1cc2c(N3CCN(C(=S)SCc4ccc(F)c(F)c4)CC3)ncnc2cc1OCCCN1CCCCC1,3.07,4.9,5.96,–
COc1cc2c(N3CCN(C(=S)SCc4ccc(Cl)cc4)CC3)ncnc2cc1OCCCN1CCCCC1,3.94,4.71,8.04,–
COc1cc2c(N3CCN(C(=S)SC)CC3)ncnc2cc1OCCCN1CCCCC1,27.5,33.4,24.4,–
COc1cc2c(N3CCN(C(=S)SCC4CCCCC4)CC3)ncnc2cc1OCCCN1CCCCC1,3.99,4.06,4.55,Activity [8]: 44.47%; Activity [4]: Dose-dependent effect; Activity [11]: 50.65%; Activity [12]: 55.8%; Activity [9]: 28.74%; Activity [13]: 23.67%; Activity [14]: Dose-dependent effect; Activity [15]: 27.37%; Activity [16]: 14.4%; Activity [10]: 26.82%; Activity [17]: 24.97%
COc1cc2c(N3CCN(C(=S)SCc4ccccn4)CC3)ncnc2cc1OCCCN1CCCCC1,20.7,28.8,20.6,–
COc1cc2c(N3CCN(C(=S)SCC4CCCO4)CC3)ncnc2cc1OCCCN1CCCCC1 (centres undefined),22.7,22.8,19.2,–
